The list is not random: actives were taken first. Their share in the collection is about 2.9%.
mABHD4 FP: ABHD4 inhibitors, primary screen, biochemical, fluorescence polarization, mouse; (Lyso)-N-acylphosphatidylethanolamine lipase (Mus musculus), Q8VD66; purified mABHD4, FP-Rh probe fluorescence polarization; inhibition, % at 8.92 µM; 0.54% of 370,000 active; AID 720543, 2013;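 active = inhibition exceeding the mean over every tested compound plus 3 SD, cut at about 30% in these data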;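 also: 0% = plate median of compound wells and 100% = S159A mutant with DMSO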
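Assay system: mABHD4 protein; medium: HEPES pH 7.0, NaCl, Pluronic buffer; dosing: 8.92 µM, single dose; schedule: 45 min + 60 min at 25 °C; signal: FP readout, ex 525 nm / em 598 nm; read-out: normalized percent inhibition of probe labeling; repeats: single replicate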
PAD4 inh: human PAD4 inhibitors, primary screen, biochemical, fluorescence polarization, 1536-well format | 0.41% of 330,000 active | recombinant PAD4, RCA probe fluorescence polarization | Protein-arginine deiminase type-4 (Homo sapiens), Q9UM07 | inhibition, % at 6.36 µM | AID 485272, 2010;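 active = percent inhibition above a cutoff equal to the mean of all tested compounds plus 3 SD, cut at about 15% in these data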;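 also: 0% = PAD4 with RCA probe and DMSO and 100% = probe without PAD4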
HTRA1 inh: HTRA1 serine protease inhibitors, primary screen, biochemical, fluorescence polarization, HTS. recombinant HTRA1, FP-rhodamine activity-based probe. 0.5% of 340,000 active. inhibition, % at 5.96 µM; in the data active = inhibition above about 36%;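 also: 0% = enzyme with DMSO and 100% = wells lacking enzyme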
TCR CD3 inh: inhibitors of human TCR-CD3 interaction, primary screen, biochemical, fluorescence, TAMRA-labeled TCR probe | T-cell receptor (TCR) | inhibition, % at 9.4 µM | 0.37% of 360,000 active; in the data active = inhibition above about 19%;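 also: recombinant mutant TCR 2C K166C tagged with TAMRA read by polarization; 0% = receptor in buffer alone and 100% = receptor with positive control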
PRMT1 inh: PRMT1 methyltransferase inhibitors, primary screen, biochemical, fluorescence polarization. Protein arginine N-methyltransferase 1 (Homo sapiens), Q99873. inhibition, % at 2.79 µM. recombinant PRMT1, activity-based probe fluorescence polarization. AID 652257, 2013. 1.3% of 370,000 active;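 active = inhibition above about 21% made by adding two undisclosed values, limit read from the data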
SIAE primary: human SIAE inhibitors, primary screen, biochemical, fluorescence polarization, FP-Rh probe, 1536-well HTS; Sialate O-acetylesterase (Homo sapiens), Q9HAT2; SIAE FP-Rh probe binding; inhibition, % at 9.66 µM; 0.69% of 370,000 active; AID 1053197, 2014;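 active = inhibition above a cutoff: mean of compounds within the control limits plus 3 SD of those, cut at about 17% in these data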;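 also: 0% = plate median of compound wells and 100% = probe without SIAE protein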
Target sequence (Q9HAT2 whole entry, looked up): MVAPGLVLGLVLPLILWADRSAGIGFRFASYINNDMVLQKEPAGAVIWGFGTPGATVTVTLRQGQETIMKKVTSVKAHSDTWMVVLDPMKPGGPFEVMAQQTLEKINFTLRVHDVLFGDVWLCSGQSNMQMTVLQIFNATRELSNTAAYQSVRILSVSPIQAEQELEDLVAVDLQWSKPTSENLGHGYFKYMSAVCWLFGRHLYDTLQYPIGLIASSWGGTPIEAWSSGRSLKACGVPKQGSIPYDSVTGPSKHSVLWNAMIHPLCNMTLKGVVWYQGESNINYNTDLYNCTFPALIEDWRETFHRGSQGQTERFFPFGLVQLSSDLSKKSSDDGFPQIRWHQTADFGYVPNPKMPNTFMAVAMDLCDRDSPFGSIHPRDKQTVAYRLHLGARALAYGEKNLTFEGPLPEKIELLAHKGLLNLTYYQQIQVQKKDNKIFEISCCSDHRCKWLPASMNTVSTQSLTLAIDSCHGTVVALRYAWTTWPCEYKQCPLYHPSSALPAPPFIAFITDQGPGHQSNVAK
SIAE confirm: human SIAE inhibitors, retest, confirmation, biochemical, fluorescence polarization, FP-Rh probe, triplicate. shares compounds with SIAE primary. inhibition, % at 9.66 µM. AID 1117263, 2014. 13% of 2,300 active. SIAE FP-Rh activity-based probe;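 active = mean inhibition of the replicates above the hit cutoff set in the primary screen, cut at about 17% in these data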;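 also: 0% = SIAE with DMSO and probe and 100% = probe without SIAE; inhibitors lower polarization as more probe stays unbound to SIAE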
An asterisk follows results filed as active; / = not tested or not shown; ! = a repeat was not active.

SMILES | mABHD4 FP | PAD4 inh | HTRA1 inh | TCR CD3 inh | PRMT1 inh | SIAE primary | SIAE confirm
CCOC(=O)/C(=N\Nc1ccccc1)S(=O)(=O)c1ccccc1 | -2 | -1 | -10 | 5 | -1 | 4 | /
Nc1ncnc2c1ncn2[C@@H]1O[C@H](C(=O)N[C@@H](CCc2ccccc2)C(=O)N2CCN(C(=O)N3CCOCC3)CC2)[C@@H](O)[C@H]1O | 5 | / | / | 0 | -2 | 70* | 73*
CCOc1ccc(C=NNc2ccc(S(=O)(=O)Nc3ccccc3C(=O)O)cc2[N+](=O)[O-])cc1OC | / | 4 | 15 | / | / | / | /
O=C(/C=N/O)Nc1ccc2sc3ccccc3c2c1 | -8 | -1 | -7 | 0 | -3 | 61* | 50*
CNC(C#Cc1ccccc1)c1ccccc1C(F)(F)F (centres undefined) | 0 | / | / | / | -1 | -2 | /
CCN(C[C@H]1[C@@H](c2ccc(C3=CCCC3)cc2)[C@H](CO)N1Cc1ccccn1)S(=O)(=O)c1ccccc1[N+](=O)[O-] | 0 | / | / | / | 5 | 1 | /
COC(=O)[C@]12C[C@H](CC(=O)NCc3ccc(OC)c(OC)c3)C(=O)N(Cc3ccc(Cl)cc3Cl)C1=C[C@H](COCc1ccccc1)O[C@@H]2C | -15 | / | / | / | -2 | -5 | /
COCCNc1nc(NCc2cccc(OC)c2)c2sc(-c3ccccc3)cc2n1 | 27 | / | / | -5 | 1 | 34* | 31*
Cc1ccc(/C=C/C(=O)N2CCN(S(=O)(=O)c3c(C)c(C)cc(C)c3C)CC2)o1 | 2 | -2 | -22 | 10 | 16 | 1 | /
COc1cccc(C2=Nc3cccc4cccc(c34)N2)c1 | -6 | -2 | 14 | 0 | 7 | 22* | -1
O=C(O)CNc1ccccc1C(=O)O | 9 | -1 | -1 | -3 | 2 | 38* | 1
FC(F)(F)c1ccc(Cl)c(-n2c(-c3ccco3)n[nH]c2=S)c1 | 0 | / | 1 | -6 | 3 | 11 | /
CC(=NNC(=O)CSc1nnc(-c2ccc(C(C)(C)C)cc2)n1-c1ccccc1)c1cccc2ccccc12 | -2 | / | / | / | 0 | -12 | /
O=C(O)CCC(=O)Nc1nc(-c2ccccc2)cs1 | 0 | -5 | 6 | -1 | 1 | 19* | 4
c1coc(C2=Nc3cccc4cccc(c34)N2)c1 | 6 | -2 | 5 | 8 | 5 | 23* | 8
[N-]=C=C1C(=O)NC(=O)C([n+]2ccc(-c3ccncc3)cc2)C1c1ccccc1C(F)(F)F (centres undefined) | 6 | 3 | 7 | -7 | 8 | -4 | /
COC(=O)c1cccc(NC(=O)Nc2ccc(Cl)cc2)c1 | -18 | -1 | / | 6 | -9 | 19* | -1
CCc1cccc(NC(=O)Nc2cccs2)c1 | -1 | 0 | 3 | 0 | 3 | 17* | 4
COc1ccc(N2CCN(c3ncnc4scc(-c5ccc(C)cc5)c34)CC2)cc1 | 2 | 0 | -5 | -2 | 10 | 17* | 4
Nc1ccc(NC(=S)Nc2ccccc2)cc1 | 12 | / | 18 | 10 | 1 | 17* | 3
C[C@H](CO)N1C[C@H](C)[C@@H](CN(C)C(=O)Nc2ccc3c(c2)OCO3)OCc2cn(nn2)CCCC1=O | 2 | / | / | 5 | 0 | 7 | /
COC(=O)C1=C(C)N(C)C(=NCc2ccc3c(c2)OCO3)NC1c1ccc(F)cc1 (centres undefined) | 1 | / | / | 0 | -3 | 5 | /
COCc1[nH]nc2c1C(c1ccc(C)cc1)NC2=O (centres undefined) | 4 | / | / | -2 | 1 | -3 | /
CCCSc1cc(NCCOC(=O)CCC)c([N+](=O)[O-])c2nonc12 | 11 | 4 | 5 | 1 | 21 | 13 | /
O=C(c1ccc(Cn2c(=S)[nH]c3ccccc3c2=O)cc1)N1CCN(c2ccccn2)CC1 | 3 | -2 | -18 | -4 | -2 | 23* | 1
SMILES | mABHD4 FP | PAD4 inh | HTRA1 inh | TCR CD3 inh | PRMT1 inh | SIAE primary | SIAE confirm
S=C(NCc1ccccc1)Nc1cccc(Cl)c1 | -6 | -2 | -25 | -7 | 3 | 13 | /
O=C(OCc1cn(Cc2cccc(F)c2)nn1)N1CCCCC1 | 0 | / | / | / | 0 | 5 | /
CC(=O)c1ccc2c(c1)C1C=CCC1C(C(=O)O)N2 (centres undefined) | 70* | / | / | 49* | 71* | 34* | 8
COc1ccc(C(=O)CCNc2ccc3c(c2)OCCO3)cc1 | 4 | 1 | 3 | 0 | 4 | 18* | 4
Nc1ccn([C@@H]2O[C@H](C(=O)NCc3ccc4c(c3)OCO4)[C@@H](O)[C@H]2O)c(=O)n1 | -3 | / | / | 2 | -4 | 52* | 49*
COc1ccc(C(=O)O)nc1C | 5 | 2 | -2 | -2 | -2 | 21* | 6
O=C(CN(Cc1ccc(F)cc1)C(=O)CCC(=O)Nc1ccccn1)NCCc1ccccc1 | 0 | 3 | 6 | 0 | -7 | 21* | -1
Cc1ccc2nc(SCC(=O)N/N=C/c3ccco3)cc(C)c2c1 | -3 | 4 | -26 | 6 | 0 | 5 | /
CCOC(=O)CCSCC(=O)Nc1nnc(C)s1 | -1 | -2 | 3 | -3 | -4 | -2 | /
CCN1C(=O)[C@H]2[C@@H](c3ccc(C)cc3)N3C(=O)N(c4ccccc4)C(=O)[C@@]3(C)[C@H]2C1=O | 10 | 0 | -3 | -1 | 1 | 5 | /
Cc1ccc(C)c(OCc2nc3ccccc3[nH]2)c1 | -1 | -6 | -6 | 2 | -2 | 37* | 5
O=C(Nc1ccccc1)c1cn2ccccc2n1 | -3 | -1 | -6 | 12 | -4 | 18* | 0
CCN(CC)S(=O)(=O)c1cccc(C(=O)N/N=C/c2cccc(O)c2O)c1 | 16 | -12 | 14 | 9 | 10 | 27* | -7
COC(=O)C1CN(Cc2ccc(F)cc2)CCS(=O)(=O)N1Cc1cn(Cc2ccc(F)cc2)nn1 (centres undefined) | 5 | / | / | / | 2 | 4 | /
COc1ccc(OCCC(=O)Nc2ccc(S(N)(=O)=O)cc2)cc1 | 0 | -5 | -8 | -2 | -2 | 18* | -1
CCC1CCC2(CC1)NC(=O)N(CC(=O)NCc1ccccc1Cl)C2=O (centres undefined) | 6 | 4 | -1 | 9 | -2 | 17* | 4
Brc1ccc2nc(-c3ccncc3)c(NC3CCCC3)n2c1 | 0 | -2 | 5 | 0 | 4 | 19* | 2
